Results published in ChEMBL document CHEMBL4257459, “Synergistic antifungal effect of cyclized chalcone derivatives and fluconazole against Candida albicans” (2017).
Converted amounts (≈) assume the structure as drawn.

Assays:
[1] = system: Candida albicans; experiment: Antifungal activity against fluconazole resistant Candida albicans 167-2 by CLSI protocol based broth microdilution method; assay type: functional
Procedure, shortened: (§1)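 Broth microdilution per CLSI M27-A3 against clinical C. albicans isolates. Strains sub-cultured at least twice on Tryptone Soya Agar, 37 °C, 48 h. Compounds dissolved in DMSO at 2000 μg mL–1 stock. Fluconazole positive control, plus culture, media and vehicle controls. Run in duplicate; MIC in μg mL–1.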

[2] = system: Candida albicans; experiment: Antifungal activity against fluconazole resistant Candida albicans A171 by CLSI protocol based broth microdilution method; assay type: functional; procedure, shortened: as §1
[3] = system: Candida albicans; experiment: Antifungal activity against fluconazole resistant Candida albicans 167-1 by CLSI protocol based broth microdilution method; assay type: functional; procedure, shortened: as §1
[4] = system: Candida albicans; experiment: Antifungal activity against fluconazole susceptible Candida albicans 002B1 by CLSI protocol based broth microdilution method; assay type: functional
Procedure, shortened: (§2)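 Clinical isolates and control strain subcultured at least twice on TSA, 37 °C, 48 h. MICs by CLSI M27-A3 broth microdilution; compounds dissolved in DMSO to 2000 μg mL–1 stock. Fluconazole positive control, culture, media and DMSO vehicle controls in each run. Duplicate experiments; MIC in μg mL–1.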

[5] = system: Candida albicans; experiment: Antifungal activity against fluconazole susceptible Candida albicans 003gr by CLSI protocol based broth microdilution method; assay type: functional; procedure, shortened: as §2
[6] = system: Candida albicans; experiment: Antifungal activity against fluconazole susceptible Candida albicans 004gr by CLSI protocol based broth microdilution method; assay type: functional; procedure, shortened: as §2
[7] = system: Candida albicans; experiment: Antifungal activity against fluconazole susceptible Candida albicans 004B1 by CLSI protocol based broth microdilution method; assay type: functional; procedure, shortened: as §2
[8] = system: Candida albicans; experiment: Antifungal activity against fluconazole susceptible Candida albicans 0079gr by CLSI protocol based broth microdilution method; assay type: functional; procedure, shortened: as §2
[9] = system: Candida albicans; experiment: Antifungal activity against fluconazole susceptible Candida albicans 0072gr by CLSI protocol based broth microdilution method; assay type: functional; procedure, shortened: as §2
[10] = system: Candida albicans; experiment: Antifungal activity against Candida albicans ATCC 90028 by CLSI protocol based broth microdilution method; assay type: functional; procedure, shortened: as §2
[11] = system: Candida albicans; experiment: Antifungal activity against fluconazole resistant Candida albicans A171 in presence of fluconazole by CLSI protocol based broth microdilution method; assay type: functional
Procedure, shortened: (§3)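 Checkerboard-style combination with fluconazole at a 1 : 1 ratio, over concentrations 2–4 fold below each agent's MIC alone, by CLSI broth microdilution. Fractional inhibitory concentration index calculated and interpreted as synergy (<0.5), additive (0.5–1), indifferent or antagonistic.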

[12] = system: Candida albicans; experiment: Antifungal activity against fluconazole resistant Candida albicans 167-1 in presence of fluconazole by CLSI protocol based broth microdilution method; assay type: functional; procedure, shortened: as §3
[13] = system: Candida albicans; experiment: Antifungal activity against fluconazole resistant Candida albicans 167-2 in presence of fluconazole by CLSI protocol based broth microdilution method; assay type: functional; procedure, shortened: as §3
[14] = system: Candida albicans; experiment: Antifungal activity against fluconazole susceptible Candida albicans 002B1 in presence of fluconazole by CLSI protocol based broth microdilution method; assay type: functional
[15] = system: Candida albicans; experiment: Antifungal activity against fluconazole susceptible Candida albicans 003gr in presence of fluconazole by CLSI protocol based broth microdilution method; assay type: functional
[16] = system: Candida albicans; experiment: Antifungal activity against fluconazole susceptible Candida albicans 004gr in presence of fluconazole by CLSI protocol based broth microdilution method; assay type: functional
[17] = system: Candida albicans; experiment: Antifungal activity against fluconazole susceptible Candida albicans 004B1 in presence of fluconazole by CLSI protocol based broth microdilution method; assay type: functional
[18] = system: Candida albicans; experiment: Antifungal activity against fluconazole susceptible Candida albicans 0079gr in presence of fluconazole by CLSI protocol based broth microdilution method; assay type: functional
[19] = system: Candida albicans; experiment: Antifungal activity against fluconazole susceptible Candida albicans 0072gr in presence of fluconazole by CLSI protocol based broth microdilution method; assay type: functional
[20] = system: Candida albicans; experiment: Antifungal activity against Candida albicans ATCC 90028 in presence of fluconazole by CLSI protocol based broth microdilution method; assay type: functional
[21] = system: Candida albicans; experiment: Inhibition of ABC efflux pumps in fluconazole resistant Candida albicans A171 assessed as reduction in energy-dependent rhodamine 6G efflux in presence of 0.1 M glucose after 25 mins by fluorescence assay relative to control
Procedure, shortened: (§4)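 Cells grown in TSB at 37 °C for 8 h, washed, resuspended in glucose-free PBS at 1 × 10^8 cells. De-energized 45 min with 5 mM deoxyglucose plus 5 mM dinitrophenol. […] Washed, sampled 5–25 min, then 0.1 M glucose added. Absorbance 527 nm, R6G from standard curve.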

[22] = system: Candida albicans; experiment: Inhibition of ABC efflux pumps in fluconazole resistant Candida albicans 167-1 assessed as reduction in energy-dependent rhodamine 6G efflux in presence of 0.1 M glucose after 25 mins […] relative to control
[23] = system: Candida albicans; experiment: Inhibition of ABC efflux pumps in fluconazole resistant Candida albicans 167-2 assessed as reduction in energy-dependent rhodamine 6G efflux in presence of 0.1 M glucose after 25 mins […] relative to control
[24] = system: Candida albicans; experiment: Inhibition of ABC efflux pumps in fluconazole susceptible Candida albicans 002B1 assessed as reduction in energy-dependent rhodamine 6G efflux in presence of 0.1 M glucose after 25 mins […] relative to control
[25] = system: Candida albicans; experiment: Inhibition of ABC efflux pumps in fluconazole susceptible Candida albicans 003gr assessed as reduction in energy-dependent rhodamine 6G efflux in presence of 0.1 M glucose after 25 mins […] relative to control
[26] = system: Candida albicans; experiment: Inhibition of ABC efflux pumps in fluconazole susceptible Candida albicans 004gr assessed as reduction in energy-dependent rhodamine 6G efflux in presence of 0.1 M glucose after 25 mins by fluorescence assay relative to control; procedure, shortened: as §4
[27] = system: Candida albicans; experiment: Inhibition of ABC efflux pumps in fluconazole susceptible Candida albicans 004B1 assessed as reduction in energy-dependent rhodamine 6G efflux in presence of 0.1 M glucose after 25 mins by fluorescence assay relative to control; procedure, shortened: as §4
[28] = system: Candida albicans; experiment: Inhibition of ABC efflux pumps in fluconazole susceptible Candida albicans 0079gr assessed as reduction in energy-dependent rhodamine 6G efflux in presence of 0.1 M glucose after 25 mins by fluorescence assay relative to control; procedure, shortened: as §4
[29] = system: Candida albicans; experiment: Inhibition of ABC efflux pumps in fluconazole susceptible Candida albicans 0072gr assessed as reduction in energy-dependent rhodamine 6G efflux in presence of 0.1 M glucose after 25 mins […] relative to control
[30] = system: Candida albicans; experiment: Inhibition of ergosterol biosynthesis in fluconazole resistant Candida albicans A171 at 0.5 to 1 times MIC relative to control; assay type: functional
Procedure, shortened: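 Total sterols quantified by alcoholic KOH extraction in cells grown in 50 ml TSB with compounds at MIC and ½ MIC; untreated and 8 μg mL–1 fluconazole controls. Spectral scan; ergosterol content from A281.5 and A230 absorbances, dilution factor and pellet weight, correcting for 24(28) DHE.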

[31] = system: Candida albicans; experiment: Inhibition of ergosterol biosynthesis in fluconazole susceptible Candida albicans ATCC 90028 at 0.5 to 1 times MIC relative to control; assay type: functional
Procedure, shortened: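 ATCC90028 grown in 50 ml TSB with MIC and ½ MIC of compound; untreated and 8 μg mL–1 fluconazole controls. Sterols extracted by alcoholic KOH method and spectrophotometrically scanned; ergosterol % calculated from A281.5 and A230 (E values 290 and 518) with dilution factor, per pellet weight.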

[32] = system: Candida albicans; experiment: Down regulation of ERG11 gene expression in fluconazole resistant Candida albicans A171 at MIC after 2 hrs by qRT PCR analysis relative to control; assay type: functional
Procedure, shortened: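 Cells exposed 2 h to test agents at MIC. Total RNA isolated, cDNA synthesized, qPCR for ERG11 with ACT1 as endogenous control. Triplicate independent experiments, reported as mean ± standard deviation.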

[33] = system: Candida albicans; experiment: Down regulation of ERG11 gene expression in fluconazole susceptible Candida albicans ATCC 90028 at MIC after 2 hrs by qRT PCR analysis relative to control; assay type: functional
Procedure, shortened: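 Cells exposed to compound at MIC for 2 h; total RNA isolated, cDNA synthesised, ERG11 measured by real-time qPCR with ACT1 as endogenous control. Triplicate independent experiments; mean ± standard deviation.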

O=C1NC(c2ccccc2)=CC(c2ccc(C3C=C(c4ccccc4)NC(=O)N3)cc2)N1 (centres undefined)
MIC [1]: 4 to 8 µg/mL (≈ 9.47 to 18.9 µM) | MIC [2]: 4 to 8 µg/mL (≈ 9.47 to 18.9 µM) | MIC [3]: 4 to 8 µg/mL (≈ 9.47 to 18.9 µM) | MIC [4]: 0.25 to 2 µg/mL (≈ 0.592 to 4.73 µM) | MIC [5]: 0.25 to 2 µg/mL (≈ 0.592 to 4.73 µM) | MIC [6]: 0.25 to 2 µg/mL (≈ 0.592 to 4.73 µM) | MIC [7]: 0.25 to 2 µg/mL (≈ 0.592 to 4.73 µM) | MIC [8]: 0.25 to 2 µg/mL (≈ 0.592 to 4.73 µM) | MIC [9]: 0.25 to 2 µg/mL (≈ 0.592 to 4.73 µM) | MIC [10]: 0.25 to 2 µg/mL (≈ 0.592 to 4.73 µM) | fractional inhibitory concentration index (FICI) [11]: 0.031 - 0.25 | fractional inhibitory concentration index (FICI) [12]: 0.031 - 0.25 | fractional inhibitory concentration index (FICI) [13]: 0.031 | fractional inhibitory concentration index (FICI) [14]: 0.13 - 0.38 | fractional inhibitory concentration index (FICI) [15]: 0.13 - 0.38 | fractional inhibitory concentration index (FICI) [16]: 0.13 - 0.38 | fractional inhibitory concentration index (FICI) [17]: 0.13 - 0.38 | fractional inhibitory concentration index (FICI) [18]: 0.13 - 0.38 | fractional inhibitory concentration index (FICI) [19]: 0.13 - 0.38 | fractional inhibitory concentration index (FICI) [20]: 0.13 - 0.38 | inhibition [21]: < 20% | inhibition [22]: < 20% | inhibition [23]: < 20% | inhibition [24]: < 20% | inhibition [25]: < 20% | inhibition [26]: < 20% | inhibition [27]: < 20% | inhibition [28]: < 20% | inhibition [29]: < 20% | inhibition (INH) [30]: 49 - 94% | inhibition (INH) [31]: 66 - 99% | fold change (FC) [32]: 1.25 - 10 | fold change (FC) [33]: 1.5 - 13

NC(=S)N1N=C(c2ccccc2)CC1c1ccccc1 (centres undefined)
MIC [1]: 500 µg/mL (≈ 1780 µM) | MIC [2]: 500 µg/mL (≈ 1780 µM) | MIC [3]: 500 µg/mL (≈ 1780 µM) | MIC [4]: 125 to 500 µg/mL (≈ 444 to 1780 µM) | MIC [5]: 125 to 500 µg/mL (≈ 444 to 1780 µM) | MIC [6]: 125 to 500 µg/mL (≈ 444 to 1780 µM) | MIC [7]: 125 to 500 µg/mL (≈ 444 to 1780 µM) | MIC [8]: 125 to 500 µg/mL (≈ 444 to 1780 µM) | MIC [9]: 125 to 500 µg/mL (≈ 444 to 1780 µM) | MIC [10]: 125 to 500 µg/mL (≈ 444 to 1780 µM) | fractional inhibitory concentration index (FICI) [11]: 0.75 - 1.5 | fractional inhibitory concentration index (FICI) [12]: 0.75 - 1.5 | fractional inhibitory concentration index (FICI) [13]: 0.75 - 1.5 | fractional inhibitory concentration index (FICI) [14]: 1.97 - 4.28 | fractional inhibitory concentration index (FICI) [15]: 1.97 - 4.28 | fractional inhibitory concentration index (FICI) [16]: 1.97 - 4.28 | fractional inhibitory concentration index (FICI) [17]: 1.97 - 4.28 | fractional inhibitory concentration index (FICI) [18]: 1.97 - 4.28 | fractional inhibitory concentration index (FICI) [19]: 1.97 - 4.28 | fractional inhibitory concentration index (FICI) [20]: 1.97 - 4.28 | inhibition [21]: < 20% | inhibition [22]: < 20% | inhibition [23]: < 20% | inhibition [24]: < 20% | inhibition [25]: < 20% | inhibition [26]: < 20% | inhibition [27]: < 20% | inhibition [28]: < 20% | inhibition [29]: < 20% | inhibition (INH) [30]: 49 - 94% | inhibition (INH) [31]: 66 - 99%
